According to ChEMBL document CHEMBL4325889, “Natural products hybrids: 3,5,4'-Trimethoxystilbene-5,6,7-trimethoxyflavone chimeric analogs as potential cytotoxic agents against diverse human cancer cells” (Eur J Med Chem, 2019):

How the values were obtained:
Assay type in all cases: functional
[1] = system: SK-MEL-2; assay: Growth inhibition of human SK-MEL-2 cells at 10 uM after 48 hrs by SRB assay relative to control; details: SK-MEL-2, 48 h, read-out: GI
Procedure, shortened: (§1)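 Screened at the National Cancer Institute by the standard NCI protocol using the sulforhodamine B assay, which measures cellular protein. Single dose of 10 µM. Result is percent growth inhibition; values above 100% mean cell number fell below the initial population. Values are the average of duplicates.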

[2] = system: SN12C; assay: Growth inhibition of human SN12C cells at 10 uM after 48 hrs by SRB assay relative to control; details: read-out: GI; procedure, shortened: as §1
[3] = system: UO-31; assay: Growth inhibition of human UO31 cells at 10 uM after 48 hrs by SRB assay relative to control; details: UO-31, 48 h, read-out: GI
Procedure, shortened: (§2)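 NCI screen against its human cancer cell line panel by the standard NCI protocol, SRB protein stain. Single dose of 10 μM. Percent growth inhibition versus control; values above 100% mean the cell population fell below the starting number. Each value is the mean of duplicates.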

[4] = system: MCF7; assay: Growth inhibition of human MCF7 cells at 10 uM after 48 hrs by SRB assay relative to control; details: MCF7, 48 h, read-out: GI; procedure, shortened: as §1
[5] = system: LOX IMVI; assay: Growth inhibition of human LOXIMVI cells at 10 uM after 48 hrs by SRB assay relative to control; details: read-out: GI; procedure, shortened: as §1
[6] = system: NCI-H460; assay: Growth inhibition of human NCI-H460 cells at 10 uM after 48 hrs by SRB assay relative to control; details: NCI-H460, 48 h, read-out: GI; procedure, shortened: as §1
[7] = system: SR; assay: Growth inhibition of human SR cells at 10 uM after 48 hrs by SRB assay relative to control; details: read-out: GI; procedure, shortened: as §2
[8] = system: HCT-15; assay: Growth inhibition of human HCT15 cells at 10 uM after 48 hrs by SRB assay relative to control; details: HCT-15, 48 h, read-out: GI; procedure, shortened: as §1
[9] = system: A549; assay: Growth inhibition of human A549 cells at 10 uM after 48 hrs by SRB assay relative to control; details: A549, 48 h, read-out: GI; procedure, shortened: as §1
[10] = system: ACHN; assay: Growth inhibition of human ACHN cells at 10 uM after 48 hrs by SRB assay relative to control; details: read-out: GI; procedure, shortened: as §1
[11] = system: MOLT-4; assay: Growth inhibition of human MOLT4 cells at 10 uM after 48 hrs by SRB assay relative to control; details: MOLT-4, 48 h, read-out: GI; procedure, shortened: as §1
[12] = system: IGROV-1; assay: Growth inhibition of human IGROV1 cells at 10 uM after 48 hrs by SRB assay relative to control; details: IGROV-1, 48 h, read-out: GI; procedure, shortened: as §1
[13] = system: Malme-3M; assay: Growth inhibition of human MALME-3M cells at 10 uM after 48 hrs by SRB assay relative to control; details: read-out: GI; procedure, shortened: as §1
[14] = system: NCI-H322M; assay: Growth inhibition of human NCI-H322M cells at 10 uM after 48 hrs by SRB assay relative to control; details: read-out: GI; procedure, shortened: as §1
[15] = system: UACC-257; assay: Growth inhibition of human UACC257 cells at 10 uM after 48 hrs by SRB assay relative to control; details: UACC-257, 48 h, read-out: GI; procedure, shortened: as §2
[16] = system: HOP-92; assay: Growth inhibition of human HOP92 cells at 10 uM after 48 hrs by SRB assay relative to control; details: HOP-92, 48 h, read-out: GI; procedure, shortened: as §1
[17] = system: MDA-MB-468; assay: Growth inhibition of human MDA-MB-468 cells at 10 uM after 48 hrs by SRB assay relative to control; details: MDA-MB-468, 48 h, read-out: GI; procedure, shortened: as §1
[18] = system: CAKI-1; assay: Growth inhibition of human Caki1 cells at 10 uM after 48 hrs by SRB assay relative to control; details: CAKI-1, 48 h, read-out: GI; procedure, shortened: as §1
[19] = system: NCI-H23; assay: Growth inhibition of human NCI-H23 cells at 10 uM after 48 hrs by SRB assay relative to control; details: NCI-H23, 48 h, read-out: GI; procedure, shortened: as §1
[20] = system: U-251; assay: Growth inhibition of human U251 cells at 10 uM after 48 hrs by SRB assay relative to control; details: U-251, 48 h, read-out: GI; procedure, shortened: as §2
[21] = system: SF-539; assay: Growth inhibition of human SF539 cells at 10 uM after 48 hrs by SRB assay relative to control; details: SF-539, 48 h, read-out: GI; procedure, shortened: as §1
[22] = system: RPMI-8226; assay: Growth inhibition of human RPMI8226 cells at 10 uM after 48 hrs by SRB assay relative to control; details: RPMI-8226, 48 h, read-out: GI; procedure, shortened: as §1
[23] = system: SW-620; assay: Growth inhibition of human SW620 cells at 10 uM after 48 hrs by SRB assay relative to control; details: SW-620, 48 h, read-out: GI; procedure, shortened: as §2
[24] = system: TK-10; assay: Growth inhibition of human TK10 cells at 10 uM after 48 hrs by SRB assay relative to control; details: TK-10, 48 h, read-out: GI; procedure, shortened: as §2
[25] = system: COLO 205; assay: Growth inhibition of human COLO205 cells at 10 uM after 48 hrs by SRB assay relative to control; details: COLO 205, 48 h, read-out: GI; procedure, shortened: as §1
[26] = system: OVCAR-4; assay: Growth inhibition of human OVCAR4 cells at 10 uM after 48 hrs by SRB assay relative to control; details: OVCAR-4, 48 h, read-out: GI; procedure, shortened: as §1
[27] = system: HT-29; assay: Growth inhibition of human HT-29 cells at 10 uM after 48 hrs by SRB assay relative to control; details: HT-29, 48 h, read-out: GI; procedure, shortened: as §1
[28] = system: NCI-H522; assay: Growth inhibition of human NCI-H522 cells at 10 uM after 48 hrs by SRB assay relative to control; details: NCI-H522, 48 h, read-out: GI; procedure, shortened: as §1
[29] = system: KM12; assay: Growth inhibition of human KM12 cells at 10 uM after 48 hrs by SRB assay relative to control; details: KM12, 48 h, read-out: GI; procedure, shortened: as §1
[30] = system: CCRF-CEM; assay: Growth inhibition of human CCRF-CEM cells at 10 uM after 48 hrs by SRB assay relative to control; details: read-out: GI; procedure, shortened: as §1
[31] = system: 786-0; assay: Growth inhibition of human 786-0 cells at 10 uM after 48 hrs by SRB assay relative to control; details: 786-0, 48 h, read-out: GI; procedure, shortened: as §1
[32] = system: SF-295; assay: Growth inhibition of human SF295 cells at 10 uM after 48 hrs by SRB assay relative to control; details: SF-295, 48 h, read-out: GI; procedure, shortened: as §1
[33] = system: Hs-578T; assay: Growth inhibition of human Hs 578T cells at 10 uM after 48 hrs by SRB assay relative to control; details: read-out: GI; procedure, shortened: as §1
[34] = system: HOP-62; assay: Growth inhibition of human HOP62 cells at 10 uM after 48 hrs by SRB assay relative to control; details: HOP-62, 48 h, read-out: GI; procedure, shortened: as §1
[35] = system: SNB-75; assay: Growth inhibition of human SNB75 cells at 10 uM after 48 hrs by SRB assay relative to control; details: SNB-75, 48 h, read-out: GI; procedure, shortened: as §2
[36] = system: SK-MEL-28; assay: Growth inhibition of human SK-MEL-28 cells at 10 uM after 48 hrs by SRB assay relative to control; details: SK-MEL-28, 48 h, read-out: GI; procedure, shortened: as §1

Row | Compound | inhibition of growth at 10 µM [1] | inhibition of growth at 10 µM [2] | inhibition of growth at 10 µM [3] | inhibition of growth at 10 µM [4] | inhibition of growth at 10 µM [5] | inhibition of growth at 10 µM [6] | inhibition of growth at 10 µM [7] | inhibition of growth at 10 µM [8] | inhibition of growth at 10 µM [9] | inhibition of growth at 10 µM [10] | inhibition of growth at 10 µM [11] | inhibition of growth at 10 µM [12] | inhibition of growth at 10 µM [13] | inhibition of growth at 10 µM [14] | inhibition of growth at 10 µM [15] | inhibition of growth at 10 µM [16] | inhibition of growth at 10 µM [17] | inhibition of growth at 10 µM [18] | inhibition of growth at 10 µM [19] | inhibition of growth at 10 µM [20] | further results
1 | COc1ccc(NC(=O)c2cccc(-c3cc(=O)c4c(O)c(OC)c(OC)cc4o3)c2)cc1 | 16.6% | 15.7% | 6.6% | 6.72% | 20.2% | 7.3% | 19.2% | -7.36% | 18.7% | 16.4% | -2.73% | 4.86% | 19.4% | 0.54% | 20.8% | 76.4% | 15.7% | 6.41% | 8.74% | 26.8% | inhibition of growth at 10 µM [21]: 43.9%; inhibition of growth at 10 µM [22]: 7.48%; inhibition of growth at 10 µM [23]: -1.58%; inhibition of growth at 10 µM [24]: -5.09%; inhibition of growth at 10 µM [25]: 2.39%; inhibition of growth at 10 µM [26]: 2.54%; inhibition of growth at 10 µM [27]: 12.3%; inhibition of growth at 10 µM [28]: 20.6%; inhibition of growth at 10 µM [29]: -3.03%; inhibition of growth at 10 µM [30]: 16%; inhibition of growth at 10 µM [31]: 57%; inhibition of growth at 10 µM [32]: -3.77%; inhibition of growth at 10 µM [33]: 43.9%; inhibition of growth at 10 µM [34]: 27.8%; inhibition of growth at 10 µM [35]: 105%; inhibition of growth at 10 µM [36]: -4.12%
2 | COc1cc2oc(-c3cccc(NC(=O)c4ccc5c(c4)OCO5)c3)cc(=O)c2c(OC)c1OC | 37.6% | 57.9% | 75.8% | 56.4% | 60.5% | 72.8% | 88.5% | 67.9% | 48.7% | 52.2% | 97.1% | 53% | 23.6% | 56.5% | 22.7% | 106% | 24.5% | 22.9% | 47.1% | 67.5% | inhibition of growth at 10 µM [21]: 43%; inhibition of growth at 10 µM [22]: 154%; inhibition of growth at 10 µM [23]: 36%; inhibition of growth at 10 µM [24]: 38.4%; inhibition of growth at 10 µM [25]: 31.9%; inhibition of growth at 10 µM [26]: 41.9%; inhibition of growth at 10 µM [27]: 70.6%; inhibition of growth at 10 µM [28]: 63.3%; inhibition of growth at 10 µM [29]: 48.7%; inhibition of growth at 10 µM [30]: 112%; inhibition of growth at 10 µM [31]: 80.5%; inhibition of growth at 10 µM [32]: 46.1%; inhibition of growth at 10 µM [33]: 54.8%; inhibition of growth at 10 µM [34]: 45.6%; inhibition of growth at 10 µM [35]: 32.6%; inhibition of growth at 10 µM [36]: 44.9%
3 | COc1cccc(C(=O)Nc2cccc(-c3cc(=O)c4c(O)c(OC)c(OC)cc4o3)c2)c1 | 21.6% | 34.9% | 52.9% | 34.9% | 57.6% | 45.6% | 54.8% | 58.4% | 35.4% | 35.5% | 49.3% | 25.7% | 29.5% | 30.9% | 25.9% | 31.2% | 28.8% | 23.8% | 32.6% | 28.4% | inhibition of growth at 10 µM [21]: 22.9%; inhibition of growth at 10 µM [22]: 74.2%; inhibition of growth at 10 µM [23]: 19%; inhibition of growth at 10 µM [24]: 16.7%; inhibition of growth at 10 µM [25]: 5.46%; inhibition of growth at 10 µM [26]: 33.4%; inhibition of growth at 10 µM [27]: 27.9%; inhibition of growth at 10 µM [28]: 56.9%; inhibition of growth at 10 µM [29]: 43.7%; inhibition of growth at 10 µM [30]: 50.5%; inhibition of growth at 10 µM [31]: 26.7%; inhibition of growth at 10 µM [32]: 33.1%; inhibition of growth at 10 µM [33]: 34.1%; inhibition of growth at 10 µM [34]: 37.1%; inhibition of growth at 10 µM [35]: 13.1%; inhibition of growth at 10 µM [36]: 22.5%
